The values that follow come from ChEMBL document CHEMBL3826888, “New naphthalene derivatives and isoquinoline alkaloids from Ancistrocladus cochinchinensis with their anti-proliferative activity on human cancer cells” (Bioorg Med Chem Lett, 2016).

In brackets after ≈: the same amount, converted by molar mass.

Experiment [1] relates to SK-MEL-2. Nature of the experiment: Antiproliferative activity against human SK-MEL-2 cells assessed as cell death at 20 ug/ml after 3 days by sulforhodamine B assay relative to control. The format is functional. The gist of the method: (§1)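 Human cancer cell lines HL-60 (promyelocytic leukemia), LU-1 (lung carcinoma) and SK-MEL-2 (melanoma) were screened by sulforhodamine B assay, with each sample at a single concentration of 20 µg/mL. The read-out was percentage cell death; samples giving over 50% death went on to dose-response testing. Ellipticine was the positive control throughout.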
Background: Sulforhodamine B stains cellular protein and so reports cell mass.

Experiment [2] relates to Lu1. Nature of the experiment: Antiproliferative activity against human Lu1 cells assessed as cell death at 20 ug/ml after 3 days by sulforhodamine B assay relative to control. Format: functional. The gist of the method:
as §1

Experiment [3] in a line: Antiproliferative activity against human HL60 cells assessed as cell death at 20 ug/ml after 3 days by sulforhodamine B assay relative to control. Format: functional, HL-60. The gist of the method:
as §1

Experiment [4] deals with Trypanosoma brucei brucei. Briefly: Antitrypanosomal activity against Trypanosoma brucei brucei TC221. Format: functional, organism-based.
The test system of experiment [5] is Lu1. Nature of the experiment: Antiproliferative activity against human Lu1 cells after 3 days by sulforhodamine B assay relative to control. The format is functional, cell-based. The conditions noted are these: Lu1, 72 h. The gist of the method:
(§2)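 SRB cell-proliferation assay on human cancer cell lines. Each sample was first screened at a single concentration of 20 µg/mL. Samples causing over 50% cell death then went to a dose-dependent study to derive IC50 in µg/mL. Ellipticine served as positive control throughout.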

The nature of experiment [6]: Antiproliferative activity against human HL60 cells after 3 days by sulforhodamine B assay relative to control. The format is functional, cell-based. The conditions noted are these: HL-60, 72 h. The gist of the method:
as §2

The subject of experiment [7] is SK-MEL-2. Briefly: Antiproliferative activity against human SK-MEL-2 cells after 3 days by sulforhodamine B assay relative to control. Format: functional, cell-based. The note with it: SK-MEL-2, 72 h. The gist of the method:
as §2

The test system of experiment [8] is Plasmodium falciparum. Nature of the experiment: Antiparasitic activity against Plasmodium falciparum NF54 after 48 hrs by [3H]-hypoxanthine incorporation assay. Format: functional, organism-based.
Experiment [9] concerns Plasmodium falciparum. Nature of the experiment: Antiparasitic activity against Plasmodium falciparum K1. Format: functional, organism-based.

For `COc1cc(O)ccc1O[C@@H]1O[C@H](COC(=O)c2cc(OC)c(O)c(OC)c2)[C@@H](O)[C@H](O)[C@H]1O`, the Activity (in the experiment on SK-MEL-2 [1]; with Lu1 [2]; in experiment [3]) was below 50% each time.
Regarding `COc1cc([C@H]2OC[C@H]3[C@@H]2CO[C@H]3c2cc(OC)c(O[C@@H]3O[C@H](CO)[C@@H](O)[C@H](O)[C@H]3O)c(OC)c2)cc(OC)c1O`, the Activity (in the experiment on SK-MEL-2 [1]; with Lu1 [2]; in [3]) was below 50% throughout.
In general, EC50 refers to the midpoint of the concentration-response curve. Read a high EC50 as a need for much substance. As to `COc1cc(C)cc2ccc(-c3ccc4c(c3O)[C@@H](C)N[C@H](C)C4)c(O)c12`, in [4], the EC50 was 2.6 µM.
On to `COc1cc(O[C@@H]2O[C@H](CO)[C@@H](O)[C@H](O)[C@H]2O)cc2cc(CO)nc(C)c12`, for which the Activity (in the experiment on SK-MEL-2 [1]; in the experiment with Lu1 [2]; in experiment [3]) was below 50% each time.
With `COc1cc(O)cc2cc(CO)nc(C)c12`, the Activity (in the experiment on SK-MEL-2 [1]; with Lu1 [2]; in experiment [3]) was below 50% throughout.
A word on the IC50: it is the concentration needed to halve the response being measured. A higher IC50 goes with lower potency. For the molecule `COc1cc(O)c(-c2c(C)cc(OC)c3c(OC)cccc23)c2c1[C@@H](C)N[C@@H](C)C2`, the Activity (in the experiment on SK-MEL-2 [1]; in the experiment on Lu1 [2]; in experiment [3]) was above 50% each time. In addition, the results for the IC50 (in the experiment with Lu1 [5]; in [6]; in the experiment with SK-MEL-2 [7]) were 6.5 µg/mL (≈ 16 µM), 5 µg/mL (≈ 12.3 µM) and 6.8 µg/mL (≈ 16.7 µM), respectively.
Take `COc1cccc2c(-c3ccc4c(c3O)[C@@H](C)N[C@H](C)C4)c(C)c(-c3c(C)c(-c4ccc5c(c4O)[C@@H](C)N[C@H](C)C5)c4cccc(OC)c4c3O)c(O)c12`: the IC50 in the experiment with Plasmodium falciparum [8] was 0.0014 µM. This counts as single-digit nanomolar.
In the case of `Cc1cc(O)c2c(c1)[C@H](O[C@@H]1O[C@H](CO[C@@H]3O[C@H](CO)[C@@H](O)[C@H](O)[C@H]3O)[C@@H](O)[C@H](O)[C@H]1O)CCC2=O`, the Activity (with SK-MEL-2 [1]; in the experiment on Lu1 [2]; in [3]) was below 50% each time.
For `Cc1cc(O[C@@H]2O[C@H](CO[C@@H]3OC[C@](O)(CO)[C@H]3O)[C@@H](O)[C@H](O)[C@H]2O)c2c(O)cccc2c1`, the Activity (with SK-MEL-2 [1]; in the experiment on Lu1 [2]; in [3]) was below 50% each time.
In the experiment with Plasmodium falciparum [9] (Plasmodium falciparum, K1), `COc1cc(O)c(-c2c(C)cc(O)c3c(OC)cccc23)c2c1[C@@H](C)N(C)[C@@H](C)C2` came in with an IC50 of 0.08 µM. In other words, the double-digit nanomolar range.
In the experiment on Plasmodium falciparum [9], `COc1cc(O)c2c(c1-c1c(C)cc(OC)c3c(OC)cccc13)C[C@H](C)N[C@H]2C` (stereo in doubt; form 1) had an IC50 of 0.07 µM.
`COc1cc(O)c2c(c1-c1c(C)cc(OC)c3c(OC)cccc13)C[C@H](C)N[C@H]2C` (stereo in doubt; form 2) registered an IC50 in the experiment on Plasmodium falciparum [9] of 0.03 µM.
For the molecule `COc1cccc2c(-c3ccc4c(c3O)[C@@H](C)N[C@H](C)C4)c(C)cc(OC)c12` [DIONCOPHYLLINE A], the EC50 in experiment [4] amounted to 3.4 µM. This counts as single-digit micromolar.
In the case of `COc1cc(C)c(-c2ccc(O)c3c2C[C@@H](C)N[C@@H]3C)c2cccc(O)c12` [DIONCOPHYLLINE C], in experiment [4], the EC50 worked out at 4.2 µM.
